According to ChEMBL document CHEMBL1131456, “Synthesis, pharmacological characterization, and quantitative structure-activity relationship analyses of 3,7,9,9-tetraalkylbispidines: derivatives with specific bradycardic activity” (J Med Chem, 1998):

Columns and labels:
[1] = species: Cavia porcellus; assay: Score point for the selectivity versus additional effect FRP.; assay type: functional
[2] = species: Rattus norvegicus; assay: Selectivity quotient (DAP125/HR75)
[3] = test system: Rattus norvegicus; assay: In vivo activity in anesthetized rat was measured as the R alpha T-interval of the rat ECG which reflects the time from ventricular excitation to recovery; assay type: functional, Cardiac ventricle
How it was run: (§1)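 Male Wistar rats (280–360 g) under urethane (1.25 g/kg ip), intubated and breathing spontaneously. Femoral arterial pressure was recorded with needle-electrode ECG, analysed every 30 s. Compound was given by continuous femoral-vein infusion at 0.1 mL/min, with concentration raised tenfold every 10 min (3 doses). ED75/ED125 is the dose giving a 25% decrease/increase from the predrug value, reported as the geometric mean of individual EDs.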

[4] = species: Cavia porcellus; assay: Selectivity quotient (FRP125/SR75); assay type: functional
How it was run: (§2)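 Atrial selectivity quotients were calculated from the guinea pig atrial EC values as F75/SR75 and FRP125/SR75.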

[5] = species: Cavia porcellus; assay: Score value indicates selectivity versus the decrease in force of contraction; assay type: functional
[6] = species: Cavia porcellus; assay: In vitro activity in guinea pig atria was measured as the peak force of contraction (F) of a stimulated left atrium; assay type: functional; settings: Cardiac atrium
How it was run: (§3)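 Isolated guinea pig atria in oxygenated buffer at 35 °C. Right atria beat spontaneously; left atria were paced at 2 Hz with 1 ms rectangular pulses and isometric contractions were recorded. Cumulative concentration–response curves were run with up to five concentrations. EC75/EC125 is the concentration giving a 25% decrease/increase from the predrug value, reported as the geometric mean of individual ECs.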

[7] = test system: Rattus norvegicus; assay: In vivo activity in anesthetized rat was measured as the diastolic arterial pressure which provides information on the peripheral resistance of the cardiovascular system and selectivity regarding bradycardia; assay type: functional, Artery; how it was run: as §1
[8] = species: Cavia porcellus; assay: Score value indicates decrease of the sinus rate; assay type: functional
[9] = species: Cavia porcellus; assay: In vitro activity in guinea pig atria as the functional refractory period (FRP), which is the shortest interval between a double stimulus causing a double contraction.; how it was run: as §3
[10] = Partition coefficient (logP); assay type: physicochemical; settings: octanol/water
How it was run: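 Lipophilicity was measured by reversed-phase HPLC. Mobile phase was methanol/0.005 M phosphate buffer pH 4 (60/40) with 0.1% SDS and 0.1 M NaClO4, at 23.0 ± 0.5 °C, with UV detection at 205 nm.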

[11] = species: Rattus norvegicus; assay: Total score (SS)
[12] = species: Cavia porcellus; assay: Selectivity quotient (F75/SR75); assay type: functional; how it was run: as §2
[13] = species: Cavia porcellus; assay: In vitro activity in guinea pig atria was measured as rate of spontaneously beating right atrium (SR) which reflects the activity of the sinus node; assay type: functional; settings: Cardiac atrium; how it was run: as §3
[14] = species: Rattus norvegicus; assay: Score value indicates desire effect on heart rate; assay type: functional
[15] = species: Rattus norvegicus; assay: Score point for the selectivity versus additional effect R&T interval.; assay type: functional
[16] = species: Cavia porcellus; assay: Sum of the scores of decrease of the sinus rate and selectivity versus the decrease in force of contraction; assay type: functional
[17] = species: Rattus norvegicus; assay: Score value indicates selectivity against the undesired effect on diastolic blood pressure; assay type: functional, Artery
[18] = species: Rattus norvegicus; assay: Selectivity quotient (R&T125/HR75)
[19] = test system: Rattus norvegicus; assay: In vivo activity in anesthetized rat was measured as heart rate which provides information on in vivo bradycardic activity; assay type: functional; how it was run: as §1

SMILES | Score [1] | Selectivity quotient [2] | ED125 [3] [µM/kg] | Selectivity quotient [4] | Score [5] | EC75 [6] [µM] | ED125 [7] [µM/kg] | Score [8] | EC125 [9] [µM] | logP ([10]; read-out: logP) | total score (SS) [11] | Selectivity quotient [12] | EC75 [13] [µM] | Score [14] | Score [15] | Score [16] | Score [17] | Selectivity quotient [18] | ED75 [19] [µM/kg] | logP [10]
C=CCCN1CC2CN(CCCC)CC(C1)C2(C)C | 3 | 0.37 | 0.7 | 1.72 | 0 | 106 | 2.2 | 5 | 2.08 | 3.42 | 1 | 87.6 | 1.21 | 5 | 5 | 5 | -4 | 0.12 | 5.9 | –
C=CCN1CC2CN(CC=C)CC(C1)C2(C)C | 4 | – | – | 0.5 | 0 | > 215 | – | 3 | 4.3 | 2.7 | – | >25 | 8.55 | – | – | 3 | – | – | – | –
CCCC1(CCC)C2CN(C(C)C)CC1CN(C(C)C)C2 | 4 | 1.72 | 1.8 | 0.37 | -1 | 39.6 | 11 | 5 | 0.8 | 4.51 | 2 | 18.2 | 2.18 | 5 | 4 | 4 | -3 | 0.28 | 6.4 | –
CN1CC2CN(C)CC(C1)C2(C)C | 3 | – | – | 1 | -5 | – | – | 0 | 122 | 1.61 | – | 1 | – | – | – | -5 | – | – | – | –
CCCCC1(CCCC)C2CN(CC3CCCCC3)CC1CN(C(C)C)C2 | 3 | >7 | 1.1 | 0.76 | -5 | 3.65 | >66 | 5 | 1.45 | 7.61 | 3 | 1.92 | 1.9 | 4 | 5 | 0 | -1 | 0.12 | 9.3 | –
CCCCCCCCCCN1CC2CN(CCCCCCCCCC)CC(C1)C2(C)C | – | – | – | – | – | 105 | – | – | 85 | – | – | – | – | – | – | – | – | – | – | 9.64
CCCCCCN1CC2CN(C)CC(C1)C2(CC)CC | – | >4 | 3 | – | – | 17.5 | >106 | – | 0.84 | 4.88 | 2 | – | – | 3 | 5 | – | -1 | 0.12 | 25 | –
CCCCCCN1CC2CN(CCCCCC)CC(C1)C21CCCC1 | 3 | 0.2 | 5.6 | 0.51 | -3 | 3.07 | 2.8 | 6 | 0.44 | 5.47 | -1 | 3.53 | – | 3 | 4 | 3 | -4 | 0.4 | 14 | –
